Results taken from article PMC2229441 (The Journal of General Physiology, 1998).
Like-named read-outs stand apart in the source and are kept apart here.

Tests used:
patch-clamped mast cells = format: cell-based, rat
In short: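 Peritoneal mast cells from male Wistar rats (300–350 g), Percoll-purified, held in DMEM/F-12 with 2 mM glutamine at 37°C, 5% CO2. Test peptide is delivered through the patch pipette (IS 2 with 100 μM FURA-2 and EGTA buffering). Degranulation is tracked as membrane capacitance rise after patch rupture; delay is taken at 10% capacitance increase. [Ca2+]i is read from 340/380 nm ratios. Mean ± SEM (cells).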

PtX-treated mast cells = conditions: non–membrane-penetrating dyes; ref Wiesner et al., manuscript in preparation; cited from earlier work

## Nc1nc2c(ncn2[C@@H]2O[C@H](COP(=O)(O)OP(O)(O)=S)[C@@H](O)[C@H]2O)c(=O)[nH]1 [GDPβS]
patch-clamped mast cells; 1 mM GDPβS applied together with 5 μM SP through the patch pipette
  cells in which SP-induced exocytosis was inhibited: four of five

## Nc1nc2c(ncn2[C@@H]2O[C@H](COP(=O)(O)OP(=O)(O)OP(O)(O)=S)[C@@H](O)[C@H]2O)c(=O)[nH]1 [GTPγS]
patch-clamped mast cells; 2.5–5 μM, n = 25, mean ± SEM
  degranulation rate: 0.05 ± 0.005 pF/s
patch-clamped mast cells; 10–25 μM, n = 16, mean ± SEM
  degranulation rate: 0.15 ± 0.03 pF/s
patch-clamped mast cells; extrapolation of curves of Fig. 7
  shortest time delay, extrapolated to high concentrations: about 20 s
patch-clamped mast cells; intracellular application at similar concentrations as SP, IS 1
  cells in which degranulation occurred: 41 of 45
patch-clamped mast cells; intracellular application, IS 1, mean ± SEM (SP n = 31)
  membrane capacitance increase in degranulating cells: 2.7 ± 0.1 fold

## carboxyfluorescein
PtX-treated mast cells
  translocation into PtX-treated mast cells: not translocated
